Measured values gathered from unrelated publications.
Compare with care: the assays were run in different laboratories. pIC50: −log10 of the molar value.

COc1ccc(Nc2ncnc3c2ncn3Cc2ccc(C(=O)NO)cc2)cc1 gave a pIC50 of 6.38 (THP-1; cell growth or viability; MTT; 72 h).
With O=c1cc(OCc2cc(-c3ccc(C(F)(F)F)cc3)no2)c2ccccc2o1 the pIC50 was less than 4.00 (CAPAN-1; cell growth or viability; MTS; 72 h).
O=C(NO)c1ccc(Cn2cnc3c(Nc4ccc(Cl)cc4)ncnc32)cc1 has a pIC50 of 6.72 (THP-1; cell growth or viability; MTT; 72 h).
N/C(=N\O)c1ccc(-c2cc(CNc3cccc4cccnc34)on2)cc1 gave a pIC50 of 5.33 (CAPAN-1; cell growth or viability; MTS; 72 h).
For Cc1cc2c(C(N)=O)cccc2n1-c1nc2c(c(NCc3ccccc3)n1)CCCN2, the pIC50 was 6.22 (SW-620; cell growth or viability; 72 h).
COc1ccc(C[C@H](N)C(=O)N[C@H]2[C@@H](O)[C@H](n3cnc4c(N(C)C)ncnc43)O[C@@H]2CO)cc1 gave a pIC50 of 5.69 (THP-1; cell growth or viability; 72 h).
The pIC50 of C[C@H]1C[C@H]2[C@@H]3CCC4=CC(=O)C=C[C@]4(C)[C@H]3C(=O)C[C@]2(C)[C@@]1(O)C(=O)CO is reported as 5.28 (HepaRG; reactive oxygen species; inhibitor; 16 h).
COc1ccc(N(C)c2nc(C)nc3ccccc23)cc1OCCCC(=O)NO gave a pIC50 of 7.02 (MP46; cell growth or viability; ATP luminescence; 72 h).
CC1(P2(=O)CCCCC2)CCCCC1 has a pIC50 of less than 4.00 (SW-620; cell growth or viability; MTT; 72 h).
With FC(F)(F)c1cc(OCc2cc(-c3ccccn3)no2)c2ccccc2n1 the pIC50 was less than 4.00 (CAPAN-1; cell growth or viability; MTS; 72 h).
For CCNC(=O)c1cc2c(-c3cc(C(C)(C)O)ccc3Oc3c(C)cc(F)cc3C)cn(C)c(=O)c2[nH]1, the pIC50 was 1.25 (MP46; cell growth or viability; ATP luminescence; 72 h).
For Nc1ccccc1NC(=O)c1ccc(Cn2cnc3c(Nc4ccc(Br)cc4F)ncnc32)cc1, the pIC50 was 6.39 (THP-1; cell growth or viability; MTT; 72 h).
For O=C(CSc1nc2ccccc2s1)N/N=C/c1ccc(OCC(=O)Nc2ccc([N+](=O)[O-])cc2)cc1, the pIC50 was 4.53 (CAPAN-1; cell growth or viability; MTS; 72 h).
The pIC50 of c1ccc(-c2cc(CNc3cccc4cccnc34)on2)nc1 is reported as 4.88 (CAPAN-1; cell growth or viability; MTS; 72 h).
The pIC50 of O=C(CSc1nc2ccccc2s1)N/N=C/c1ccc(OCC(=O)Nc2cccc(Br)c2)cc1 is reported as less than 4.00 (CAPAN-1; cell growth or viability; MTS; 72 h).
Clc1ccc(-c2cc(CNc3cccc4cccnc34)on2)c(Cl)c1 gave a pIC50 of 4.83 (CAPAN-1; cell growth or viability; MTS; 72 h).
O=C(CSc1nc2ccccc2s1)N/N=C/c1ccc(OCC(=O)Nc2cccc([N+](=O)[O-])c2)cc1 has a pIC50 of 5.37 (CAPAN-1; cell growth or viability; MTS; 72 h).
For CC(C)(C)c1cnc(CSc2cnc(NC(=O)C3CCN(C(=O)CCCCCCCN4Cc5cc6c(cc5C4)C(=O)N(C4CCC(=O)NC4=O)C6=O)CC3)s2)o1 (stereo not shown), the pIC50 was 6.76 (SJSA-1; cell growth or viability; MTT).
For c1ccc(-c2cc(CNc3cccc4cccnc34)on2)cc1, the pIC50 was 4.94 (CAPAN-1; cell growth or viability; MTS; 72 h).
CCS(=O)(=O)Nc1ccc(Oc2ccc(F)cc2F)c(-c2cn(C)c(=O)c3[nH]ccc23)c1 has a pIC50 of 7.05 (MP46; cell growth or viability; ATP luminescence; 72 h).
The pIC50 of CC1(COc2ccc(CC3SC(=O)NC3=O)cc2)CCCCC1 (stereo not shown) is reported as 4.95 (HepaRG; reactive oxygen species; inhibitor; 16 h).
With COc1cccc2c1C(=O)c1c(O)c3c(c(O)c1C2=O)C[C@@](O)(C(=O)CO)C[C@@H]3O[C@H]1C[C@H](N)[C@H](O)[C@H](C)O1 the pIC50 was 6.52 (SW-620; cell growth or viability; MTT; 72 h).
The pIC50 of FC(F)(F)c1cc(OCc2cc(-c3ccc(Cl)cc3Cl)no2)c2ccccc2n1 is reported as less than 4.00 (CAPAN-1; cell growth or viability; MTS; 72 h).
With COc1ccc(-c2nc(N3CCOCC3)c3sc(CN(C)c4ncc(C(=O)NO)cn4)cc3n2)cn1 the pIC50 was 8.03 (MP46; cell growth or viability; ATP luminescence; 72 h).
O=c1cc(OCc2cc(-c3ccccc3)no2)c2ccccc2o1 gave a pIC50 of less than 4.00 (CAPAN-1; cell growth or viability; MTS; 72 h).
With Nc1ccn([C@@H]2O[C@H](CO)[C@@H](O)C2(F)F)c(=O)n1 the pIC50 was 6.77 (MP46; cell growth or viability; ATP luminescence; 72 h).
For O=P1(c2ccccc2)CCCCC1, the pIC50 was less than 4.00 (SW-620; cell growth or viability; MTT; 72 h).
For C/C=C1\NC(=O)[C@H]2CSSCC/C=C/[C@H](CC(=O)N[C@H](C(C)C)C(=O)N2)OC(=O)[C@H](C(C)C)NC1=O, the pIC50 was 8.90 (MP46; cell growth or viability; ATP luminescence; 72 h).
O=C(NO)c1ccc(Cn2cnc3c(Nc4ccc(Br)cc4F)ncnc32)cc1 gave a pIC50 of 6.03 (THP-1; cell growth or viability; MTT; 72 h).
CSC(=O)c1cccc2nnsc12 gave a pIC50 of 4.97 (HepaRG; reactive oxygen species; inhibitor; 16 h).
The pIC50 of COc1cc([C@@H]2c3cc4c(cc3[C@H](O)[C@H]3COC(=O)[C@H]23)OCO4)cc(OC)c1OC is reported as 8.18 (MP46; cell growth or viability; ATP luminescence; 72 h).
